Source: PubChem BioAssay AID504383 (The Scripps Research Institute Molecular Screening Center, 2011)
Among all 2,500 compounds or so, about 1,200 (48%) were called active. The set was probably picked from earlier hits. This is one part of the list. A number with no mark means an inactive call.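 How the source made its calls: active means mean activation above the low control average plus 3 SD, as set in the primary screen (cut at about 12% in these data); inactive means the rest.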

Each compound was assayed against Troponin I, cardiac muscle (Homo sapiens) + Troponin T, cardiac muscle (Homo sapiens) + Troponin C, slow skeletal and cardiac muscles (Homo sapiens) (UniProt P19429+P45379+P63316) (assay: calcium sensitizers of cardiac thin filaments – biochemical, IANBD-TnC fluorescence, triplicate, confirmation (AID 504383;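 further: 0% = DMSO at 0.472 mM calcium and 100% = DMSO at 2.9 mM calcium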)). Conditions: IANBD-labeled cardiac RTF, Ca2+ sensitivity fluorescence; at 7.2 µM; hits give high values; scaled from EC20 to saturating calcium; tested at EC20 calcium, 0.472 mM.
How it was run: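 System: Labelled thin filament complex | Technique: Filament fluorescence intensity | Benchmarks: Low control EC20 calcium, high control EC100 calcium | Timing: 15 min at 25 °C | Compound dosing: One dose, 7.2 µM nominal | Probe or stimulus: Ca2+ 0.472 mM, EC20 level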

| SMILES | activation |
| --- | --- |
| COc1ccccc1C(=O)NNC(=O)CCCN1C(=O)/C(=C/c2cccs2)SC1=S | 1.62% |
| O=c1c2ccccc2nc2n1CCCN2 | 17.2% (active) |
| C(=N\c1nc2ccccc2n1CCN1CCOCC1)/c1cccs1 | 2.67% |
| Cc1ccc(NC(=O)/C(C#N)=C/c2ccc(C)s2)c(C)c1 | -3.42% |
| CN(C)c1ccc(/C=N/N(CCO)C2=NS(=O)(=O)c3ccccc32)cc1 | 13.5% (active) |
| Cc1cc(C)n(NC(=S)NC2CCCCC2)c(=O)c1C#N | 7.29% |
| Cc1nc2ccccc2n2c(O)c(CC(=O)O)cc12 | 15.2% (active) |
| COc1ccc(NC(=O)CSc2nncc3ccccc23)cc1 | 1.45% |
| CCN(CC)C1=CC2=CC(=C(C#N)C#N)CCC2CC1 (stereo unspecified) | 1.65% |
| Cn1nc(NC(=O)C2CCC2C(=O)O)c2c(F)cccc21 (stereo unspecified) | 52.9% (active) |
| COC(=O)C1=C(CSc2nc3c(cc2C#N)CN(C)CC3)OC(N)=C(C#N)C1c1ccc(F)cc1 (stereo unspecified) | -0.37% |
| CCOC(=O)c1sc(=NC(=O)c2cc(OC)c(OC)c(OC)c2)n(C)c1C | 266% (active) |
| Cc1ccc(S(=O)(=O)c2cc(C#N)c(=O)[nH]c2N)cc1 | 23.8% (active) |
| O=C(Nc1ccc(S(=O)(=O)Nc2ncccn2)cc1)c1nn(Cc2ccccc2)c(=O)c2ccccc12 | 736% (active) |
| CN1CCN(C(=O)c2cc3ccccc3[nH]2)CC1 | 6.99% |
| O=C(NN=Cc1c(O)ccc2ccccc12)c1ccncc1 | 9.86% |
| O=C(NC(=S)NCC1CCCO1)C(c1ccccc1)c1ccccc1 (stereo unspecified) | 12.2% (active) |
| CCn1c(O)c(/C=N/N=C/c2ccccc2)c2ccc(C3=NNC(=O)CC3)cc21 | 10.2% |
| CCCCCCC(=O)N/N=C/c1ccco1 | 7.23% |
| CCOc1ccc(CN2CCN(C/C=C/c3ccc(OC)cc3)CC2CCO)cc1 (stereo unspecified) | 7.69% |
| COc1ccc(S(=O)(=O)N2CCC(C(=O)NC(C)CCc3ccccc3)CC2)cc1 (stereo unspecified) | 11.2% |
| N#C/C(=C\c1coc2ccc(O)cc2c1=O)C(=O)Nc1nc2ccccc2s1 | 12.6% (active) |
| C=CCn1cc(/C=C/c2cc[n+](C)cc2)c2ccccc21 | 5.8% |
| CC(=O)Nc1sc(/C(C#N)=C/c2ccc(Cl)c(Cl)c2)nc1-c1ccc(C)cc1 | -3.28% |
| COc1ccc(C(=O)Cn2cnc3ccccc3c2=O)cc1OC | 6.44% |
| COc1ccc(O)c(/C=N/c2nc3ccccc3n2C)c1 | 10.8% |
